From ChEMBL document CHEMBL1140914, “Synthesis and in vitro and in vivo evaluation of 18F-labeled positron emission tomography (PET) ligands for imaging the vesicular acetylcholine transporter” (J Med Chem, 2009)

How the values were obtained:
[1] = target: T1, Vesicular acetylcholine transporter (Homo sapiens, UniProt Q16572); assay: Displacement of [3H]vesamicol from human vesicular acetylcholine transporter expressed in rat PC12 cells by liquid scintillation spectrometry; format: cell-based, PC-12
T1 sequence (Q16572 whole entry): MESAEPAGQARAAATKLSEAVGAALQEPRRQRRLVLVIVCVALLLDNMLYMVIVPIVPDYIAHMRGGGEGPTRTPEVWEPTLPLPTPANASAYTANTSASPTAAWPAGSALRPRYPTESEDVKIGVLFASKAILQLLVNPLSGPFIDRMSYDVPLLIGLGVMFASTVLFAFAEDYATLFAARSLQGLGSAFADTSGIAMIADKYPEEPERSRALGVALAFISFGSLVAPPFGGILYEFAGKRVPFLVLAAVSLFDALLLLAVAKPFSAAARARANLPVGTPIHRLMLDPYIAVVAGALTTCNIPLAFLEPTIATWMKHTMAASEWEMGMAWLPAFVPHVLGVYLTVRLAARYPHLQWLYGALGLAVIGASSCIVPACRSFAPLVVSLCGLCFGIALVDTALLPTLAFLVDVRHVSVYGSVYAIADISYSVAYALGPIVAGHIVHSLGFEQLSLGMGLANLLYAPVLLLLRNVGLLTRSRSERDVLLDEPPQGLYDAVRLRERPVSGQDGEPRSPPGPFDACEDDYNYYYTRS

[2] = target: Sigma non-opioid intracellular receptor 1 (Cavia porcellus, UniProt Q60492); assay: Displacement of [3H](+)-pentazocine from sigma1 receptor in guinea pig brain membrane by liquid scintillation counting; format: cell membranes
[3] = Displacement of [3H]DTG from sigma2 receptor in rat liver membrane; format: cell membranes
Summary of the method: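 Rat liver membrane homogenate (~300 μg protein) incubated 2 h at room temperature with ~5 nM [3H]DTG plus 1 μM (+)-pentazocine to mask σ1 sites. Haloperidol 10 μM defines nonspecific binding. Filtered and counted.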

[4] = Selectivity ratio of Ki for human vesicular acetylcholine transporter to Ki for sigma1 receptor in guinea pig brain membrane; format: cell membranes

Sigma non-opioid intracellular receptor 1, sequence (Q60492 whole entry): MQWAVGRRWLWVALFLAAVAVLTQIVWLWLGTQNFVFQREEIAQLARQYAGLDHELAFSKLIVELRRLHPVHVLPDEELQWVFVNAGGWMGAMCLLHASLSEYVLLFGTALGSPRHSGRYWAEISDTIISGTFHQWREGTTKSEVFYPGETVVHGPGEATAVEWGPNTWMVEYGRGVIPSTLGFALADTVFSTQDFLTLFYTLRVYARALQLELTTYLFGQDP

Row | Structure (SMILES) | Ki [1] [nM] | Ki [2] [nM] | Ki [3] [nM] | Ratio Ki [4] | Kd [1] [nM]
1 | O[C@@H]1CCN(Cc2ccc(F)cc2)C[C@H]1N1CCC(c2ccccc2)CC1 | 0.22 | 21.6 | 35.9 | 98 | 
2 | NCC1(c2ccccc2)CCN([C@@H]2Cc3c(I)cccc3C[C@H]2O)CC1 |  |  |  |  | 3
3 | O[C@@H]1CC[C@H](OCc2ccc(F)cc2)C[C@H]1N1CCC(c2ccccc2)CC1 | 10.7 | 30.6 | 18.5 |  | 
4 | O[C@@H]1Cc2cccc(OCCCF)c2C[C@H]1N1CCC(c2ccccc2)CC1 | 0.77 |  |  |  | 
5 | O[C@@H]1Cc2cccc(OC/C=C/I)c2C[C@H]1N1CCC(c2ccccc2)CC1 | 0.45 |  |  |  | 
6 | O[C@@H]1C[C@H](OCc2ccc(F)cc2)CC[C@H]1N1CCC(c2ccccc2)CC1 | 330 | 21.3 | 15.8 |  | 
7 | O=C(c1ccc(F)cc1)C1CCN([C@@H]2Cc3ccccc3C[C@H]2O)CC1 (racemic) |  |  | 251 |  | 
8 | O=C(c1ccccc1)C1CCN([C@@H]2Cc3ccccc3C[C@H]2O)CC1 (racemic) | 4.3 | 220 | 320 | 51 | 
9 | O=C(c1ccc(Br)cc1)C1CCN([C@@H]2Cc3ccccc3C[C@H]2O)CC1 (racemic) | 0.25 | 298 | 593 | 1190 | 
10 | O=C(c1ccc([N+](=O)[O-])cc1)C1CCN([C@@H]2Cc3ccccc3C[C@H]2O)CC1 (racemic) | 0.48 |  |  |  | 
11 | O=C(c1ccc(F)cc1)C1CCN([C@@H]2Cc3ccccc3C[C@H]2O)CC1 (stereo in doubt; (+)-9e) |  |  | 278 |  | 
12 | O=C(c1ccc(F)cc1)C1CCN([C@@H]2Cc3ccccc3C[C@H]2O)CC1 (stereo in doubt; (-)-9e) |  |  | 319 |  | 
13 | O[C@@H]1CCCC[C@H]1N1CCC(c2ccccc2)CC1 [VESAMICOL] |  |  | 34.5 |  | 
